How the values were obtained:
[1] = molecular target: T1, Substance-P receptor (Homo sapiens, UniProt P25103); assay: Displacement of [125I]substance P from human NK1 receptor expressed in CHO cells in presence of 50% dog serum; format: cell-based
How it was run: (§1)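 Radioligand binding: [125I]substance P displaced from human NK1 receptor expressed in CHO cells; IC50 determined. Also run with 50% serum added (human, dog, rhesus, rat or gerbil) to measure the serum shift.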

[2] = molecular target: T2, PXR (nuclear receptor subfamily 1 group I member 2) (Homo sapiens, UniProt O75469); assay: Inhibition of human PXR induction at 10 uM
T2 sequence (O75469 whole entry): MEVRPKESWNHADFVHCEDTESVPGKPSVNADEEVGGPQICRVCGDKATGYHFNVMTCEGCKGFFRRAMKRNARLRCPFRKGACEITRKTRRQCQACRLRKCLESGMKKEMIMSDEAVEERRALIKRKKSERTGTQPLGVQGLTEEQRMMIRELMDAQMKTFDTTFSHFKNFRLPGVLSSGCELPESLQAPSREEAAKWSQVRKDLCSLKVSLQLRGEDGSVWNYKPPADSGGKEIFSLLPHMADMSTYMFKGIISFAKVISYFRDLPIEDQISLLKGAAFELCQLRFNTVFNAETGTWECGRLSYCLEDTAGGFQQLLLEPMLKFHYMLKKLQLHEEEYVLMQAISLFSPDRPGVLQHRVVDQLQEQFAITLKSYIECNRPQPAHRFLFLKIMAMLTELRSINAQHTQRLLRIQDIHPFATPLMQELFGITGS
How it was run: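 Human PXR induction measured at 10 µM compound, expressed as % of maximal induction.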

[3] = Plasma clearance in rat; format: ADME, organism-based
[4] = molecular target: Cytochrome P450 3A4 (Homo sapiens, UniProt P08684); assay: Inhibition of CYP3A4; format: ADME
Chain of Cytochrome P450 3A4 (P08684 whole entry): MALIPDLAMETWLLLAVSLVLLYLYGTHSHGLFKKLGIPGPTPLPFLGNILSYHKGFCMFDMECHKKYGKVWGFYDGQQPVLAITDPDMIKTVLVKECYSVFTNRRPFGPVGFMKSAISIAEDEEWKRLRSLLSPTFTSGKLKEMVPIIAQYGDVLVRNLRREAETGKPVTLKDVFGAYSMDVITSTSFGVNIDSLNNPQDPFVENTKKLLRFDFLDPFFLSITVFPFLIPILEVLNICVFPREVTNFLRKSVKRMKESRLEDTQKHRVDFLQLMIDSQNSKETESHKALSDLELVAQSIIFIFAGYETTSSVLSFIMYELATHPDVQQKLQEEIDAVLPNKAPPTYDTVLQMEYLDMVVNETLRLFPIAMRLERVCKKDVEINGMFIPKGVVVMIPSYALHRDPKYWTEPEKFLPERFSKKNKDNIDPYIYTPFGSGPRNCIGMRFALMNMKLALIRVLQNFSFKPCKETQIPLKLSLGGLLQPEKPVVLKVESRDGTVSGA

[5] = Plasma clearance in dog; format: ADME, organism-based, Canis lupus familiaris
[6] = molecular target: T1, Substance-P receptor; assay: Displacement of [125I]substance P from human NK1 receptor expressed in CHO cells in presence of 50% rhesus monkey serum; format: cell-based; how it was run: as §1
[7] = Ratio of drug level in brain to plasma in Mongolian gerbil; format: ADME, Meriones unguiculatus; settings: read-out: BPR
[8] = molecular target: T1, Substance-P receptor; assay: Displacement of [125I]substance P from human NK1 receptor expressed in CHO cells in presence of 50% mongolian gerbil serum; format: cell-based; how it was run: as §1
[9] = Binding affinity to sodium channel
How it was run: (§2)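 Ion channel binding assay; IC50 values calculated for sodium channel and for calcium channel (Dlz site).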

[10] = tested on: Meriones unguiculatus; assay: Inhibition of GR-73632-induced foot tapping in Mongolian gerbil at 3 mg/kg after 24 hrs; format: functional
How it was run: (§3)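 Gerbils given antagonist at the dose and pretreatment time shown (1 mg/kg at 1 h, 3 mg/kg at 24 h); foot tapping then induced with the NK1 agonist GR73632. Read-out is % inhibition of tapping; ED50 or ID50 from dose–response.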

[11] = molecular target: Cytochrome P450 2C9 (Homo sapiens, UniProt P11712); assay: Inhibition of CYP2C9; format: ADME
Chain of Cytochrome P450 2C9 (P11712 whole entry): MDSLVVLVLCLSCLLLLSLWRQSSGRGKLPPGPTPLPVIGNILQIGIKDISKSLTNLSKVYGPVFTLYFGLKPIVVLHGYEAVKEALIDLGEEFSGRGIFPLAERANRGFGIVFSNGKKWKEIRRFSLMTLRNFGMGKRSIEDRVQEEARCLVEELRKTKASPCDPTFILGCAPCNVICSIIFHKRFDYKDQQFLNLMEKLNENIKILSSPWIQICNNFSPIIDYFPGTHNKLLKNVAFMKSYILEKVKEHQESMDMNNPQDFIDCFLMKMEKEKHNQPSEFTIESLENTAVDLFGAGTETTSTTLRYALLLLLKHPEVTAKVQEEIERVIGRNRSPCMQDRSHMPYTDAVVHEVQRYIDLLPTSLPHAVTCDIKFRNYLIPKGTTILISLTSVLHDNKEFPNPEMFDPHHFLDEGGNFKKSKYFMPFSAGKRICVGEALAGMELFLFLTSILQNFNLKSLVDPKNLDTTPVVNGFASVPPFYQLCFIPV

[12] = Binding affinity to calcium channel; how it was run: as §2
[13] = molecular target: T1, Substance-P receptor; assay: Displacement of [125I]substance P from human NK1 receptor expressed in CHO cells; format: cell-based; how it was run: as §1
[14] = organism: Meriones unguiculatus; assay: Inhibition of GR-73632-induced foot tapping in Mongolian gerbil after 1 hr; format: functional; settings: read-out: ID50 (the source's name); how it was run: as §3
[15] = Binding affinity to potassium channel IKr
[16] = Half life in dog; format: ADME, organism-based, Canis lupus familiaris; settings: in vivo
[17] = molecular target: T1, Substance-P receptor; assay: Displacement of [125I]substance P from human NK1 receptor expressed in CHO cells in presence of 50% rat serum; format: cell-based; how it was run: as §1
[18] = Half life in rat; format: ADME, organism-based; settings: in vivo
[19] = Oral bioavailability in rat; format: ADME, organism-based; settings: in vivo
[20] = molecular target: T1, Substance-P receptor; assay: Antagonist activity at human recombinant NK1 receptor expressed in CHO cells assessed as remaining substance P level at 100 nM after 30 mins by [H3]-inositol phosphate release assay; format: functional, cell-based
How it was run: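 CHO cells with recombinant human NK1 receptor, 2.5 × 10⁴ per well, plated overnight, then prelabelled overnight at 37 °C with [3H]-myo-inositol (10–25 Ci/mmol) in inositol-free medium with 0.02% BSA. LiCl 10 mM in HEPES-buffered inositol-free DMEM, 15 min. Antagonist at 100 nM or DMSO for 30 min, then substance P for 30 min. Stopped with formic acid. [3H]-inositol phosphate captured on yttrium silicate SPA beads, 2 h. Reported as % substance P response remaining.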

[21] = organism: Meriones unguiculatus; assay: Inhibition of GR-73632-induced foot tapping in Mongolian gerbil after 24 hrs; format: functional; how it was run: as §3
[22] = Mean residence time in rat; format: ADME, organism-based; settings: in vivo
[23] = Metabolic stability in rhesus monkey microsomes assessed as compound remaining after 60 mins; format: ADME, Macaca mulatta, Microsome; settings: read-out: Stability
How it was run: (§4)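 Compound incubated 60 min with liver microsomes from human, dog, rat or rhesus; % parent remaining measured.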

[24] = Metabolic stability in dog microsomes assessed as compound remaining after 60 mins; format: ADME, Canis lupus familiaris, Microsome; settings: read-out: Stability; how it was run: as §4
[25] = molecular target: T1, Substance-P receptor; assay: Displacement of [125I]substance P from human NK1 receptor expressed in CHO cells in presence of 50% human serum; format: cell-based; how it was run: as §1
[26] = molecular target: Cytochrome P450 2D6 (Homo sapiens, UniProt P10635); assay: Inhibition of CYP2D6; format: ADME
Chain of Cytochrome P450 2D6 (P10635 whole entry): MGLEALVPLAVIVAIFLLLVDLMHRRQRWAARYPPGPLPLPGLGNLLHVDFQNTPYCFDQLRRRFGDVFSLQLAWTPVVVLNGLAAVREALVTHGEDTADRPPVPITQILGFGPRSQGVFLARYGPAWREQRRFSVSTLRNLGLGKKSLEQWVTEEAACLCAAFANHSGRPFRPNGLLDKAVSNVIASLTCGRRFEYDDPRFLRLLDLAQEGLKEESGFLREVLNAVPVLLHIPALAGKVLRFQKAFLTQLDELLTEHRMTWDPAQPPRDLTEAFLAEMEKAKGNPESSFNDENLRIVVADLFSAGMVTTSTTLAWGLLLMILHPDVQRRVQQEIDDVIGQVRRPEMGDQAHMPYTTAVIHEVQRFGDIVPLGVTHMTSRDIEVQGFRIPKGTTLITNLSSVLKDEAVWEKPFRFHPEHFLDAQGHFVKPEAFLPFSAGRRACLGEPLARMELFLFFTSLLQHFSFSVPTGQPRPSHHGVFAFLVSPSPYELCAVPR

[27] = Metabolic stability in human microsomes assessed as compound remaining after 60 mins; format: ADME, Microsome; settings: read-out: Stability; how it was run: as §4
[28] = molecular target: T3, Nuclear receptor subfamily 1 group I member 2 (Homo sapiens, UniProt O75469); assay: Inhibition of human PXR induction
T3 sequence (O75469 whole entry): T2 sequence (O75469 whole entry)

[29] = Volume of distribution in rat; format: ADME, organism-based; settings: in vivo
[30] = Metabolic stability in rat microsomes assessed as compound remaining after 60 mins; format: ADME, Microsome; settings: read-out: Stability; how it was run: as §4

T1 sequence (P25103 whole entry): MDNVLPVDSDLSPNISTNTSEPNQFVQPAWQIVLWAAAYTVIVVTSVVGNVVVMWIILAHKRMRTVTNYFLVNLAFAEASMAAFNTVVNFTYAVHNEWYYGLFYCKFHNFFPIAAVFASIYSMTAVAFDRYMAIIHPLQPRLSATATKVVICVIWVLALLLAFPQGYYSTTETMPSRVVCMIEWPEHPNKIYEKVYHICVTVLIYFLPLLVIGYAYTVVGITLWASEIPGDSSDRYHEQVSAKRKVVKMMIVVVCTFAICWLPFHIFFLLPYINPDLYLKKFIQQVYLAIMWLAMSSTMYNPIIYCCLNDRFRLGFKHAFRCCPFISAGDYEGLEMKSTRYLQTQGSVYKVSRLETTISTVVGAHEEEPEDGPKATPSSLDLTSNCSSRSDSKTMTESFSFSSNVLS

IC50 [1]: 1.5 nM | Emax at 10 µM [2]: 37% | clearance [3]: 3.24 mL/min/kg | IC50 [4]: 22700 nM | clearance [5]: 0.5 mL/min/kg | IC50 [6]: 0.4 nM | Kp [7]: 0.5 | IC50 [8]: 1.9 nM | IC50 [9]: > 10000 nM | IC50 [11]: 43100 nM | IC50 [12]: > 10000 nM | IC50 [13]: 0.061 nM | half-life [16]: 58 h | IC50 [17]: 0.4 nM | half-life [18]: 14.6 h | bioavailability [19]: 88.8% | Activity [20]: 3% | MRT [22]: 4.67 h | remaining at 1 h [23]: 99% | remaining at 1 h [24]: 90% | IC50 [25]: 0.7 nM | IC50 [26]: 17400 nM | remaining at 1 h [27]: 96% | IC50 [28]: 8400 nM | Vd [29]: 4.03 L/kg | remaining at 1 h [30]: 96%
Compound: C[C@@H](O[C@H]1CN2C(=O)[C@H]3C[C@@](C)(O)C[C@H]3[C@H]2[C@@H]1c1ccc(F)cc1)c1cc(C(F)(F)F)cc(C(F)(F)F)c1
inhibition in vivo at 3 mg/kg [10]: 100% | ED50 [14]: 0.02 mg/kg | IC50 [15]: 2470 nM | ED50 ([21]; read-out: ED50): 0.02 mg/kg | ED50 ([21]; read-out: ID50 (the source's name)): 0.02 mg/kg

Source: ChEMBL document CHEMBL1255526, “Fused tricyclic pyrrolizinones that exhibit pseudo-irreversible blockade of the NK1 receptor” (Bioorg Med Chem Lett, 2010)
